Experimental data collected from several papers.
Each line is one published result; the experiments were not run side by side.
Target: Adenosine receptor A2a (ADORA2A, Homo sapiens, UniProt P29274)

| Structure (SMILES) | test | setting | inhibition [%] |
| --- | --- | --- | --- |
| CCN(Cc1ccccc1C(F)(F)F)C(=O)C1CCN(S(=O)(=O)c2ccc3[nH]ncc3c2)CC1 | ligand displacement, radioligand | 10 µM | 3 |
| C=CN1CCCn2c1nc1c2c(=O)n(C)c(=O)n1C | ligand displacement, radioligand | 10 µM, cell membranes | 29 |
| CC(C)(C)OC(=O)N1CCN(CC(=O)Nc2ccc3oc(-c4ccco4)nc3c2)CC1 | ligand displacement, radioligand | 10 µM, cell membranes | 25 |
| Ic1cccc2cnccc12 | ligand displacement, radioligand | 10 µM | 8 |
| C#CCNc1nc(Cl)nc2c1ncn2[C@H]1[C@H](O)[C@H](O)[C@]2(C(=O)NC)C[C@H]12 | ligand displacement, radioligand | 10 µM, cell membranes | 23 |
| Nc1nc[nH]c(=O)c1Cl | ligand displacement, radioligand | 30 µM, cell membranes | 23 |
| O=C(Nc1ccc(S(=O)(=O)N2CCC(Cl)CC2)cc1)c1ccc([N+](=O)[O-])o1 | ligand displacement, radioligand | 10 µM | 8 |
| O=C(c1ccc(F)cc1)N(Cc1ccccc1)C1CCCCC1 | cell-free assay | 10 µM | 5 |
| c1coc(-c2nc3ccc(CN4CCCCC4)cc3o2)c1 | ligand displacement, radioligand | 10 µM, cell membranes | 5 |
| COc1cc(NC(C)=O)c(Cl)cc1C(=O)Nc1nccs1 | cell-free assay | 10 µM | 39.7 |
| c1ccc(N2CCN(CCc3ccc4oc(-c5ccco5)nc4c3)CC2)cc1 | ligand displacement, radioligand | 10 µM, cell membranes | 3 |
| O=C1N=C(N2CCCCN2)S/C1=C\c1ccc(F)cc1O | ligand displacement, radioligand | 10 µM | 10 |
